# Data published in paper PMC3733499 (Thrombosis and haemostasis, 2013).
# Numbering of substitutions follows the chain as printed. Names and notes keep the numbering of the source. Where a SMILES comes first, the peptide text is derived from it.
# T1: Factor Va (human, UniProt P12259 29-737; P12259 1574-2224)
# T1 sequence (looked up) 1: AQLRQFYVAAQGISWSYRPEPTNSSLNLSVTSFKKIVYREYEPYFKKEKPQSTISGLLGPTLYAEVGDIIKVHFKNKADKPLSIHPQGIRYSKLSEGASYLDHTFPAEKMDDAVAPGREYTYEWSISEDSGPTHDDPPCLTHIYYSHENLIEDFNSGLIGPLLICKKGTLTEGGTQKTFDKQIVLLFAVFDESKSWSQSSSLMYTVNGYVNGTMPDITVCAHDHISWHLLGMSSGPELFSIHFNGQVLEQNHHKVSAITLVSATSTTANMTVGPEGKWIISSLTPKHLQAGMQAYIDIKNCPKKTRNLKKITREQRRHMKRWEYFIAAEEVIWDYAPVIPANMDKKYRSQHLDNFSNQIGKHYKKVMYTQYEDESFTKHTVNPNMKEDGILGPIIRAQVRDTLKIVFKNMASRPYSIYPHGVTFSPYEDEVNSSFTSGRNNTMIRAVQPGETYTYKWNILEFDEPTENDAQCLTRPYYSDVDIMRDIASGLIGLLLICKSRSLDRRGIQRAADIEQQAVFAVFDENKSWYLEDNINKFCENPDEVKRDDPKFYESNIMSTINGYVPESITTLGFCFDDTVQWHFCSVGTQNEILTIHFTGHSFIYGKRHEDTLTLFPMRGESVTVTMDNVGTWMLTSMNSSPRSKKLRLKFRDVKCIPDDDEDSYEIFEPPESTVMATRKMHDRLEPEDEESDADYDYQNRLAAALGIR
# T1 sequence (looked up) 2: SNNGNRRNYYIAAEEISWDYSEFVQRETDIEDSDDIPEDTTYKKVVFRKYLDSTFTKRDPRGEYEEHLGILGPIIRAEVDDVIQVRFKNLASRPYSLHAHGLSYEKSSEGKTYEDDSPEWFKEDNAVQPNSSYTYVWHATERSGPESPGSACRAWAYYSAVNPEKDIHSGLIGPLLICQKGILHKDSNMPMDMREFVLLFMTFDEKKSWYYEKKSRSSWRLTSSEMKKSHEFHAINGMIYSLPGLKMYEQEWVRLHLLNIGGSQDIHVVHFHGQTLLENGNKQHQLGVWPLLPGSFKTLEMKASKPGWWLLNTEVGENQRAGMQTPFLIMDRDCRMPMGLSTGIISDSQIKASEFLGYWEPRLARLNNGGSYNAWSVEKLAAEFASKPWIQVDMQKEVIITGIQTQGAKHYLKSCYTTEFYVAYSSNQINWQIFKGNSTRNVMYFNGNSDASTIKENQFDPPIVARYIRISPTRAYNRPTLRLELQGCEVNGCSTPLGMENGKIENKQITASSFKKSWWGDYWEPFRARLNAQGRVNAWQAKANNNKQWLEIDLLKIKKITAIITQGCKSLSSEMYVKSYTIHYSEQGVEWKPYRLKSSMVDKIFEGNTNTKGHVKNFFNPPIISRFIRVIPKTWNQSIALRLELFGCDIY
# B1: Protein S (natural protein, human, UniProt P07225 42-676, looked up)
# chain: ANSLLEETKQGNLERECIEELCNKEEAREVFENDPETDYFYPKYLVCLRSFQTGLFTAARQSTNAYPDLRSCVNAIPDQCSPLPCNEDGYMSCKDGKASFTCTCKPGWQGEKCEFDINECKDPSNINGGCSQICDNTPGSYHCSCKNGFVMLSNKKDCKDVDECSLKPSICGTAVCKNIPGDFECECPEGYRYNLKSKSCEDIDECSENMCAQLCVNYPGGYTCYCDGKKGFKLAQDQKSCEVVSVCLPLNLDTKYELLYLAEQFAGVVLYLKFRLPEISRFSAEFDFRTYDSEGVILYAESIDHSAWLLIALRGGKIEVQLKNEHTSKITTGGDVINNGLWNMVSVEELEHSISIKIAKEAVMDINKPGPLFKPENGLLETKVYFAGFPRKVESELIKPINPRLDGCIRSWNLMKQGASGIKEIIQEKQNKHCLVTVEKGSYYPGSGIAQFHIDYNNVSSAEGWHVNVTLNIRPSTGTGVMLALVSGNNTVPFAVSLVDSTSEKSQDILLSVENTVIYRIQALSLCSDQQSHLEFRVNRNNLELSTPLKIETISHEDLQRQLAVLDKAMKAKVATYLGGLPDVPFSATPVNAFYNGCMEVNINGVQLDLDEAISKHNDIRAHSCPSVWKKTKNS
# B2: T37M PS: recombinant PS with mutation of Thr37 to Met (protein, UniProt P07225 42-676, looked up, variant T37M)
# Vitamin K-dependent protein S: B1 chain with T37M
# B3: K155E PS: recombinant K155E PS, prevalent Japanese mutation (protein, UniProt P07225 42-676, looked up, variant K155E)
# Vitamin K-dependent protein S: B1 chain with K155E
# Legend:
# [1] = molecular target: T2, prothrombinase (FXa/FVa/PL) (Homo sapiens, UniProt P00742+P12259); experiment: Purified component prothrombinase assay with FVa and PL; type: biochemical; conditions: for FVa-dependent inhibition of prothrombinase activity: peptide preincubated 10 min with FVa/FXa/PL
# [2] = tested on: prothrombinase (FXa/FVa); experiment: Purified component prothrombinase assay with FVa, without PL; type: biochemical, human; conditions: absence of PL; data not shown
# [3] = tested on: platelet and fibrin deposition; conditions: PS infused without APC; ref [15]; cited from earlier work
# [4] = tested on: FXa-induced clotting of PS-depleted plasma (PSdP); experiment: FXa-1-stage clotting assay without exogenous PL; type: cell-based, human; conditions: no exogenous PL, base clotting time 98 sec
# Procedure, shortened: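 Human PS-depleted plasma mixed with HBS-BSA containing purified human PS (up to 379 nM) with or without neutralizing mAb S4, plus FXa. No exogenous phospholipid added. Incubated 3 min at 37°C, recalcified with CaCl2 (33 mM stock), and clotting time measured on a coagulometer. FXa standard curves without PS (up to 19 pM as 100%) converted clotting times to % FXa activity.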
# [5] = molecular target: T2, prothrombinase (FXa/FVa/PL); conditions: ref [9], cited from earlier work
# [6] = molecular target: Factor Va (Homo sapiens) (UniProt P12259); conditions: cited from earlier work
# [7] = molecular target: Factor Xa (Homo sapiens) (UniProt P00742); conditions: cited from earlier work
# [8] = tested on: mAb S4; experiment: Binding of mAb S4 to immobilized peptides; conditions: peptide coated at 20 μM, mAb S4 26 nM, anti-mouse IgG detection
# Procedure, shortened: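 Wells coated with peptide and blocked with I-Block; mAb S4 at 26 nM incubated in the wells. Bound antibody detected with anti-mouse IgG, then biotinylated secondary antibody, streptavidin-alkaline phosphatase and phosphatase substrate. Wash solution was HBS with 0.1% porcine skin gelatin and 2 mM CaCl2. Signal from noncoated blocked wells subtracted from coated wells.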
# [9] = molecular target: T1, Factor Va; experiment: ELISA
# [10] = molecular target: T1, Factor Va; experiment: ELISA; remark: listed apart in the source
# [11] = molecular target: T1, Factor Va; experiment: ELISA; remark: listed apart in the source
# [12] = Thr37 to Met mutation; ref [28]; cited from earlier work
# [13] = tested on: activated protein C (APC); conditions: Thr37 to Met mutation; ref [28]; cited from earlier work
# [14] = tested on: APC; conditions: recombinant; ref [39]; cited from earlier work
# [15] = tested on: FXa; conditions: recombinant; ref [39]; cited from earlier work
# [16] = tested on: FVa; conditions: recombinant; ref [39]; cited from earlier work
# T2 sequence (P00742 41-179 partner limits assumed, one chain of several): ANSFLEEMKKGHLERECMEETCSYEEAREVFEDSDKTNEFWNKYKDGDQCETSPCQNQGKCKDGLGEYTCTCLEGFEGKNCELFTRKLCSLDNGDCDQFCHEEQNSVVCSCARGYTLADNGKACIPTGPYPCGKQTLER
# T2 sequence (P00742 235-488 partner limits assumed, one chain of several): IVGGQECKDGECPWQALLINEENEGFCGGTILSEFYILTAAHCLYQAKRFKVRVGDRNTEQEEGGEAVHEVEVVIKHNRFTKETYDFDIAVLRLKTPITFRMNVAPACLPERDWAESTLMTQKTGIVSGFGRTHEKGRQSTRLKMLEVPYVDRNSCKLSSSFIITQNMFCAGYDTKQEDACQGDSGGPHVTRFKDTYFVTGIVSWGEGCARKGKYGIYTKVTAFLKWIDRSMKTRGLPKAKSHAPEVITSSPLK
# Sequence of Factor Xa (Homo sapiens) (P00742 235-488): as the sequence (P00742 235-488 partner limits assumed, one chain of several) above
molecule,measurement,setting,value
"PSP30: 14-mer peptide, PS residues 30–43 (VFENDPETDYFYPK; UniProt P07225 71-84, looked up, fragment)",FVa-dependent inhibition of prothrombinase activity,[1],did not inhibit prothrombinase
Phospholipase A2,Effect of phospholipase A2 on PS inhibition,[2],no effect on PS inhibition
same,Effect of phospholipase A2 on prothrombinase activity,[2],no effect on prothrombinase activity
same,Effect of phospholipase A2 on prothrombinase activity,"[1]; mixtures that contained PL, data not shown",greatly diminished
PS: immunoaffinity-purified free plasma protein S retaining Zn^2+,Inhibition of platelet and fibrin deposition,[3],inhibited platelet and fibrin deposition
same,Maximal prolongation of clotting time by PS,[4],95 s
same,Vmax alteration by PS,[5]; at 60% inhibition,2.2 fold
same,Km alteration by PS,[5],2 fold
Protein S (from UniProt P07225),Kd,[6],33 nM
same,Kd,[7],18 nM
"CC(C)C[C@H](NC(=O)[C@H](CS)NC(=O)[C@@H](NC(=O)[C@H](CC(C)C)NC(=O)[C@H](Cc1ccc(O)cc1)NC(=O)[C@H](CCCCN)NC(=O)[C@@H]1CCCN1C(=O)[C@H](Cc1ccc(O)cc1)NC(=O)[C@H](Cc1ccccc1)NC(=O)[C@H](Cc1ccc(O)cc1)NC(=O)[C@H](CC(=O)O)NC(=O)[C@@H](N)[C@@H](C)O)C(C)C)C(=O)N[C@@H](CCCNC(=N)N)C(=O)N[C@@H](CO)C(=O)O [PSP37, TDYFYPKYLVCLRS] (H-TDYFYPKYLVCLRS-OH)",IC50,[1],11000 nM
same,Inhibition of prothrombinase,[1]; 40 μM peptide,90%
"PSP48: 14-mer peptide, PS residues 48–61 (LRSFQTGLFTAARQ; UniProt P07225 89-102, looked up, fragment)",FVa-dependent inhibition of prothrombinase activity,[1],did not inhibit prothrombinase
"54–67: peptide representing PS residues 54–67 (TSR) (GLFTAARQSTNAYP; UniProt P07225 95-108, looked up, fragment)",Binding of mAb S4 to immobilized peptide,[8],detected
B1,binding result,[9],binds
TDYFYPKYLVCLRS [Peptide PSP37 (protein S residues 37-50)],IC50,[10],15000 nM
same,Kd,[11],14 nM
B2,Affinity for phospholipids,[12],diminished affinity for phospholipids
same,Decrease in APC cofactor activity,[13],3.6 fold
B3,Binding to APC,[14],defective binding to FXa and to APC
same,Binding to FXa,[15],defective binding to FXa and to APC
same,Binding to FVa,[16],normal binding to FVa
